Results as given in ChEMBL document CHEMBL3784971, “Synthesis, characterization, antimicrobial and biofilm inhibitory studies of new esterquats” (Bioorg Med Chem Lett, 2016).
Converted amounts (≈) assume the structure as drawn. The source made the active and inactive calls. The rule behind the calls is not given here.

Key:
Staphylococcus aureus [1] = assay: Antimicrobial activity against Staphylococcus aureus MTCC 96 assessed as growth inhibition after 24 hrs by agar well diffusion method; assay type: functional; conditions: MTCC 96, 24 h
Escherichia coli [2] = assay: Bactericidal activity against Escherichia coli MTCC 739 after 24 hrs by serial dilution method; assay type: functional; conditions: MTCC 739, 24 h
Bacillus subtilis [3] = assay: Antimicrobial activity against Bacillus subtilis MTCC 121 assessed as growth inhibition after 24 hrs by agar well diffusion method; assay type: functional; conditions: MTCC 121, 24 h
Staphylococcus aureus [4] = assay: Bactericidal activity against Staphylococcus aureus MLS16 MTCC 2940 after 24 hrs by serial dilution method; assay type: functional; conditions: MLS16 MTCC 2940, 24 h
Pseudomonas aeruginosa = assay: Antimicrobial activity against Pseudomonas aeruginosa MTCC 2453 assessed as growth inhibition after 24 hrs by agar well diffusion method; assay type: functional; conditions: MTCC 2453, 24 h
Raoultella planticola [5] = assay: Antimicrobial activity against Klebsiella planticola MTCC 530 assessed as growth inhibition after 24 hrs by agar well diffusion method; assay type: functional; conditions: MTCC 530, 24 h
Staphylococcus aureus [6] = assay: Bactericidal activity against Staphylococcus aureus MTCC 96 after 24 hrs by serial dilution method; assay type: functional; conditions: MTCC 96, 24 h
Staphylococcus aureus [7] = assay: Antimicrobial activity against Staphylococcus aureus MLS16 MTCC 2940 assessed as growth inhibition after 24 hrs by agar well diffusion method; assay type: functional; conditions: MLS16 MTCC 2940, 24 h
Micrococcus luteus [8] = assay: Bactericidal activity against Micrococcus luteus MTCC 2470 after 24 hrs by serial dilution method; assay type: functional; conditions: MTCC 2470, 24 h
Bacillus subtilis [9] = assay: Bactericidal activity against Bacillus subtilis MTCC 121 after 24 hrs by serial dilution method; assay type: functional; conditions: MTCC 121, 24 h
Escherichia coli [10] = assay: Antimicrobial activity against Escherichia coli MTCC 739 assessed as growth inhibition after 24 hrs by agar well diffusion method; assay type: functional; conditions: MTCC 739, 24 h
Bacillus subtilis [11] = assay: Antibiofilm activity against Bacillus subtilis MTCC 121 after 24 hrs by crystal violet staining based assay; assay type: functional, organism-based; conditions: MTCC 121, 24 h
In short: (§1)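 Biofilm inhibition tested for amine esters and esterquats. IC50 values (µg/mL) are the mean of three determinations, with ciprofloxacin as reference.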

Micrococcus luteus [12] = assay: Antimicrobial activity against Micrococcus luteus MTCC 2470 assessed as growth inhibition after 24 hrs by agar well diffusion method; assay type: functional; conditions: MTCC 2470, 24 h
Micrococcus luteus [13] = assay: Antibiofilm activity against Micrococcus luteus MTCC 2470 after 24 hrs by crystal violet staining based assay; assay type: functional, organism-based; conditions: MTCC 2470, 24 h; in short: as §1
Raoultella planticola [14] = assay: Bactericidal activity against Klebsiella planticola MTCC 530 after 24 hrs by serial dilution method; assay type: functional; conditions: MTCC 530, 24 h
Staphylococcus aureus [15] = assay: Antibiofilm activity against Staphylococcus aureus MLS16 MTCC 2940 after 24 hrs by crystal violet staining based assay; assay type: functional, organism-based; conditions: MLS16 MTCC 2940, 24 h; in short: as §1
Staphylococcus aureus [16] = assay: Bactericidal activity against Staphylococcus aureus MLS16 MTCC 2940 assessed as increase in intracellular ROS accumulation in at 0.5 to 2 ug/mL after 24 hrs by DCFHDA staining based fluorometric assay; assay type: functional, organism-based
In short: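 Intracellular ROS measured in cells of mature biofilms using the general ROS fluorescent probe 2′,7′-dichlorofluorescein-diacetate (DCFH-DA), read as increase in fluorescence. Sessile cells and the supernatant were measured separately.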

Compound: O=C(O)c1cn(C2CC2)c2cc(N3CCNCC3)c(F)cc2c1=O [CIPROFLOXACIN]
- MIC (Staphylococcus aureus [1]): 0.9 µg/mL (≈ 2.72 µM)
- MBC (Escherichia coli [2]): 1.9 µg/mL (≈ 5.73 µM)
- MIC (Bacillus subtilis [3]): 0.9 µg/mL (≈ 2.72 µM)
- MBC (Staphylococcus aureus [4]): 0.9 µg/mL (≈ 2.72 µM)
- MIC (Pseudomonas aeruginosa): 0.9 µg/mL (≈ 2.72 µM)
- MIC (Raoultella planticola [5]): 0.9 µg/mL (≈ 2.72 µM)
- MBC (Staphylococcus aureus [6]): 1.9 µg/mL (≈ 5.73 µM)
- MIC (Staphylococcus aureus [7]): 0.9 µg/mL (≈ 2.72 µM)
- MBC (Micrococcus luteus [8]): 1.9 µg/mL (≈ 5.73 µM)
- MBC (Bacillus subtilis [9]): 0.9 µg/mL (≈ 2.72 µM)
- MIC (Escherichia coli [10]): 0.9 µg/mL (≈ 2.72 µM)
- IC50 (Bacillus subtilis [11]): 0.5 µg/mL (≈ 1.51 µM)
- MIC (Micrococcus luteus [12]): 0.9 µg/mL (≈ 2.72 µM)
- IC50 (Micrococcus luteus [13]): 0.6 µg/mL (≈ 1.81 µM)
- MBC (Raoultella planticola [14]): 1.9 µg/mL (≈ 5.73 µM)
- IC50 (Staphylococcus aureus [15]): 0.4 µg/mL (≈ 1.21 µM)
- Activity (Staphylococcus aureus [16]): Active
